Data set [1] is described as follows: Half life in Balb/c mouse at 5 mg/kg, iv by LC/MS/MS analysis. As to conditions: in vivo. In kind it is ADME, organism-based.
For data set [2], the system named is Mus musculus. The data set is described as follows: In vivo inhibition of SPPL2a in mouse assessed as increase in CD74/p8 accumulation in splenocytes at 10 to 100 mg/kg, po administered as single dose measured after 4 hrs by Western blot method. The format is functional, organism-based. (Immunoblotting shows a protein as a band on a membrane.)
A short description of data set [3]: Total plasma concentration in mouse at 30 mg/kg, po administered as single dose after 4 hrs by LC/MS/MS analysis. The format is ADME, organism-based.
Data set [4] in a line: Total plasma concentration in mouse at 100 mg/kg, po administered as single dose after 4 hrs by LC/MS/MS analysis. The format is ADME, organism-based.
Data set [5] can be described thus: Total concentration in Lewis rat blood at 30 mg/kg, po bid after 24 hrs by LC/MS/MS analysis. In kind it is ADME, organism-based. To be noted: read-out: Drug uptake.
In data set [6] the test system is Mus musculus. As to the kind of experiment: Immunomodulatory activity in mouse assessed as reduction in total B cells in splenocyte administered via oral gavage bid at 8 and 16 hrs dosing interval between first and second dose respectively for 11 days measured 16 hrs post last dose on day 12 by B220 staining based flow cytometry. In kind it is functional, cell-based. A general note: Flow cytometry measures light scatter and fluorescence of single cells or particles in a stream.

Another data set concerns Rattus norvegicus. As to the kind of experiment: Dose normalized AUC in Wistar rat at 10 mg/kg, po bid by LC/MS/MS analysis. To be noted: in vivo. In kind it is ADME, organism-based.
The next data set has as its system Salmonella typhimurium. The data set is described as follows: Genotoxicity in Salmonella typhimurium by Ames test. As to conditions: salmonella enterica subsp. enterica serovar typhimurium. The format is toxicity. In general terms: In the Ames test, an excess of revertant colonies over the control signals mutagenicity.
In data set [7] the test system is Plasma. The data set is described as follows: Cmin in mouse plasma at 3 mg/kg, po bid administered at 8 and 16 hrs dosing interval between first and second dose respectively for 11 days measured predose on day 12 by LC/MS/MS analysis. In kind it is ADME, organism-based. To be noted: in vivo, read-out: Cmin. The method in brief:
(§1)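 Mice gavaged bid in 0.5% MC:0.5% Tween or PEG:D5W 3:1; trough sample taken before the morning dose; 50 μL retro-orbital blood into LiHep tubes, kept on ice, plasma separated at 2823g for 5 min, stored at −20 °C until analysis.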

Data set [8] relates to Mus musculus. The data set is described as follows: Immunomodulatory activity in mouse assessed as reduction in marginal zone B cells in splenocyte at 3 to 30 mg/kg administered via oral gavage bid at 8 and 16 hrs dosing interval between first and second dose respectively for 11 days measured 16 hrs post last dose on day 12 by flow cytometry. In kind it is functional, organism-based. Put shortly: (§2)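 Mice gavaged with compound in 0.5% MC:0.5% Tween or PEG:D5W 3:1. Spleens dissociated in GentleMACS, filtered at 40 μm, ACK red-cell lysis, counted; 1 × 10^6 splenocytes stained 30 min on ice in HBSS/2% FBS/5 mM EDTA with antimouse panels for B-cell subsets (B220, CD21, CD23, IgM, IgD) or dendritic cells (PDCA1, CD11c, MHCII, lineage markers); analyzed on Fortessa flow cytometer.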

Data set [9] relates to Mus musculus. As to the kind of experiment: Immunomodulatory activity in mouse assessed as reduction in transition T2 B cells in splenocyte at 3 to 30 mg/kg administered via oral gavage bid at 8 and 16 hrs dosing interval between first and second dose respectively for 11 days measured 16 hrs post last dose on day 12 by flow cytometry. The format is functional, organism-based. Put shortly:
as §2

Data set [10] deals with T1, Signal peptide peptidase-like 2A (Mus musculus) (UniProt Q9JJF9).
T1 sequence (whole entry): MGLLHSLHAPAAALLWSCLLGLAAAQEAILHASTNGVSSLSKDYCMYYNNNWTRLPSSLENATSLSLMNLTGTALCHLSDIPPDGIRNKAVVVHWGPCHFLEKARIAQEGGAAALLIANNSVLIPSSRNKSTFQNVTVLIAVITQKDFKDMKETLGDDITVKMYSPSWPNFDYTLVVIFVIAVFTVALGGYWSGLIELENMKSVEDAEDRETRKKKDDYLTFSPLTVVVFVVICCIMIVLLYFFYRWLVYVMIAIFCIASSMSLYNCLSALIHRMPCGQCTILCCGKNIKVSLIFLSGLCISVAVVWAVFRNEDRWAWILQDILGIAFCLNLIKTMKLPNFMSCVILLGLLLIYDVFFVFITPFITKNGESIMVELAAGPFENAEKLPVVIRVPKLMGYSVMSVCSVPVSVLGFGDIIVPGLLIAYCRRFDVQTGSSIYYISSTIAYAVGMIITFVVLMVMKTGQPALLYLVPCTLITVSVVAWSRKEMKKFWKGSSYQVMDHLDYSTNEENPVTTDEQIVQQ
To be noted: 2 uM.

Data set [11] has as its system Plasma. As to the kind of experiment: Cmin in mouse plasma at 30 mg/kg, po bid administered at 8 and 16 hrs dosing interval between first and second dose respectively for 11 days measured predose on day 12 by LC/MS/MS analysis. The format is ADME, organism-based. To be noted: in vivo, read-out: Cmin. The method in brief: as §1
A short description of data set [12]: Inhibition of human SPP expressed in human U2OS cells using EGFP-labeled EnvSigSeq-SEAP as substrate after 24 hrs by Hoechst staining based high content imaging assay. The format is cell-based. The method in brief:
(§3)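 Stable U-2 OS lines expressing human SPPL2a, SPPL2b or SPP constitutively (mouse SPPL2a line analogous, mouse TNFα(aa1-77)-NTF-EGFP-NLS) with doxycycline-inducible EGFP substrate. 3000 cells/well, 3−4 h, then 11-point inhibitor 100 μM to 1 nM, 0.9% DMSO, 5 μg/mL doxycycline, 24 h 37 °C. PFA fixed, Hoechst nuclei; nuclear minus cytoplasmic EGFP intensity; inhibition vs 0.5 μM reference and DMSO; IC50 by nonlinear regression.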

The test system of data set [13] is Mus musculus. The data set is described as follows: In vivo inhibition of SPPL2a in mouse assessed as accumulation of CD74/p8 in splenocyte lysate at 40 mg/kg administered via oral gavage as single dose measured 16 hrs post dose by Western blot method. In kind it is functional, organism-based. Put shortly:
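Mice gavaged in 0.5% MC:0.5% Tween or PEG:D5W 3:1. Spleens dissociated, red cells lysed with ACK, 1 × 10^6 cells lysed with protease inhibitors; 18 μg lysate on 10% gel, blotted, CD74 full length and p8 detected with rat anti-mouse CD74 In-1 and Alexa488 anti-rat IgG, LiCor scan; p8/full-length ratio expressed as percent of reference compound ratio.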

For data set [14], the target named is T2, Signal peptide peptidase-like 2A (Mus musculus, UniProt Q9JJF9).
T2 sequence (Q9JJF9 whole entry): T1 sequence (whole entry)
As to the kind of experiment: Inhibition of mouse SPPL2a expressed in human U2OS cells using EGFP-labeled TNFalpha (1 to 77 residues) NLS as substrate after 24 hrs by Hoechst staining based high content imaging assay. In kind it is cell-based. The method in brief: as §3

In data set [15] the target is T1, Signal peptide peptidase-like 2A (Mus musculus). As to conditions: 2 uM. The source holds these as a separate data set.

Active and inactive are the calls of the source. The calls are words filed in the database; no cut-off is given here.

What is called half-life is how long it takes for the measured level to halve. A lower half-life goes with fast loss. In the case of `Cc1ccccc1NC(=O)C[C@@H](C)C(=O)N[C@@H]1C(=O)N2CCCN2Cc2ccccc21`, in [1], the half-life was 42 min. Further, in the data set with Mus musculus [2], the result was Active. Also, the concentration at 4 h in data set [3] was 500 nM; in [4] it was 2090 nM.
The term inhibition denotes the share of the control response that was lost under treatment. One may read the IC50 as the midpoint of a concentration-inhibition curve. A lower IC50 goes with greater potency in that assay. With `Cc1ncc(F)cc1NC(=O)C[C@H](C(=O)N[C@@H]1C(=O)N2CC3(CC3)CN2C(=O)c2ccccc21)C1CC1`, in data set [5], the concentration at 24 h was determined as 3560 nM. Also, the results for the Activity result in the data set on Mus musculus [6] and in the data set with Salmonella typhimurium were “Dose-dependent effect” and “Non-Toxic”, respectively. Moreover, the AUC/dose with Rattus norvegicus worked out at 8787 nM·h. The values for the concentration in the data set with Plasma [7] and in the data set on Plasma [11] were 16 nM and 1100 nM, respectively. Moreover, the outcome in the data set with Mus musculus [8] and in the data set with Mus musculus [9] was Active. Besides, the inhibition result in data set [10] is “inactive”. For the same compound, the IC50 in data set [12] turned out to be 3730 nM; in data set [14] it was 180 nM. Also, the inhibition entry with Mus musculus [13] was “Active”. The compound also returned an inhibition in [15] of 50%.

The values above are taken from ChEMBL document CHEMBL4043282, “Discovery of the First Potent, Selective, and Orally Bioavailable Signal Peptide Peptidase-Like 2a (SPPL2a) Inhibitor Displaying Pronounced Immunomodulatory Effects In Vivo” (J Med Chem, 2018).
